Results: publication PMC8662605 (Molecular Biology and Evolution, 2021)

Experiments:
[1] = system: white-faced saki Tas2R16 (wild-type, 172N); format: cell-based, white-faced saki (Pithecia pithecia)
[2] = system: 172K mutant of the white-faced saki Tas2R16; test: functional heterologous cell expression assay, calcium mobilization, mutagenesis; format: cell-based, white-faced saki (Pithecia pithecia); conditions: for EC50: 172K mutant of white-faced saki Tas2R16
How it was run: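 Saki Tas2R16 (wild-type, or the reverse 172K mutant made by site-directed mutagenesis) was expressed from HSV-tagged pcDNA5/FRT vectors, transiently transfected into HEK293 cells stably expressing chimeric Gα16-gust44. Calcium mobilisation on bitter stimulation was recorded on a fluorescence plate reader. EC50 came from nonlinear sigmoidal dose–response fits with variable slope. Cell-surface receptor expression was measured by imaging cytometry.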

[3] = molecular target: T1, human Tas2R16 (Homo sapiens, UniProt Q9NYV7); format: cell-based
T1 sequence (Q9NYV7 1-291): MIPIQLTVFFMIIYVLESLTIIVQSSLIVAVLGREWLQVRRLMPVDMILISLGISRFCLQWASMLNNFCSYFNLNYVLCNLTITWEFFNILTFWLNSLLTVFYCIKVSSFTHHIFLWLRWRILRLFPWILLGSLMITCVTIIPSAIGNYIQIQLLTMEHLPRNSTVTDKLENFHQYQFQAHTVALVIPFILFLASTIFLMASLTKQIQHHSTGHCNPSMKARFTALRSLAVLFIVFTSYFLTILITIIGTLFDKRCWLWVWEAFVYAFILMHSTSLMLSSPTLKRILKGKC

[4] = 172K saki mutant versus wild-type (172N)

| SMILES | EC50 [1] [µM] | EC50 [2] [µM] | fold increased EC50 value compared with the wild-type [2, 4] [fold] | sensitivity compared with the wild-type [2, 4] | EC50 [3] [µM] |
| --- | --- | --- | --- | --- | --- |
| O=Cc1ccccc1O[C@@H]1O[C@H](CO)[C@@H](O)[C@H](O)[C@H]1O [helicin] | 500 ± 40 | 890 ± 110 | ~2 | about 50% | – |
| OCc1ccccc1O[C@@H]1O[C@H](CO)[C@@H](O)[C@H](O)[C@H]1O [salicin] | 510 ± 30 | 1120 ± 190 | – | about 50% | 490 ± 80 |
